Experimental data taken from ChEMBL document CHEMBL1833940, “Discovery of 3-(2,6-dichloro-3,5-dimethoxy-phenyl)-1-{6-[4-(4-ethyl-piperazin-1-yl)-phenylamino]-pyrimidin-4-yl}-1-methyl-urea (NVP-BGJ398), a potent and selective inhibitor of the fibroblast growth factor receptor family of receptor tyrosine kinase” (J Med Chem, 2011).
Activity calls are given as the source filed them. The calls are words filed in the database; no cut-off is given here.

Key:
[1] = Half life in plasma of RT112/luc1 cells implanted athymic nude mouse at 5 mg/kg, iv by LC/MS/MS analysis; format: ADME, organism-based; set-up: dose 5 mg/kg, route intravenous
Summary of the method: (§1)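 Female athymic nude mice carried subcutaneous RT112/luc1 tumors (5×10^6 cells, 50% Matrigel; about 300–400 mm3). Dosing was either 5 mg/kg iv by tail vein in NMP/PEG200 (1:9) or 20 mg/kg oral suspension in PEG300/D5W (2:1). Groups of mice (n = 4) were sacrificed at 0.083–24 h. Plasma and tumor levels were measured by LC-MS/MS (LOQ 5 ng/mL, 10 ng/g).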

Tumour [2] = experiment: Dose normalized AUC in tumor of RT112/luc1 cells implanted athymic nude mouse at 20 mg/kg, po by LC/MS/MS analysis; format: ADME, organism-based, Neoplasm; set-up: dose 20 mg/kg, route oral; settings: in vivo; summary of the method: as §1
[3] = Clearance in Wistar rat at 5 mg/kg, iv by LC-MS/MS analysis; format: ADME, organism-based; set-up: dose 5 mg/kg, route intravenous; settings: in vivo
Summary of the method: (§2)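 Female Wistar rats received either an iv femoral-vein dose of 5 mg/kg in NMP/PEG200 (1:9) or an oral dose of monophosphate salt at 10 mg/kg (free base) in acetate buffer pH 4.6/PEG300. Plasma was sampled by sublingual bleeding at 0.083–24 h (n = 4 staggered, or n = 3–4 serial). Plasma levels were measured by LC-MS/MS (LOQ 10 ng/mL).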

[4] = Cmax in Wistar rat at 10 mg/kg, po by LC-MS/MS analysis; format: ADME, organism-based; set-up: dose 10 mg/kg, route oral; settings: in vivo; summary of the method: as §2
Rattus norvegicus [5] = experiment: Dose normalized AUC in Wistar rat at 10 mg/kg, po by LC-MS/MS analysis; format: ADME, organism-based; set-up: dose 10 mg/kg, route oral; settings: in vivo; summary of the method: as §2
UMUC3 = experiment: Antiproliferative activity against human UM-UC-3 cells after 72 hrs; format: functional, cell-based; settings: UMUC3, 72 h
Summary of the method: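 Bladder cancer lines from ATCC or DSMZ were seeded in 96-well plates (RT4, RT112 at 8500 cells/well; others at 5000 cells/well) in growth medium. Compound dilutions or DMSO were added 24 h later and incubated 72 h. Cells were fixed with glutaraldehyde, stained with 0.05% methylene blue and eluted with 3% HCl, then OD650 nm was read.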

[6] = molecular target: Tyrosine-protein kinase receptor UFO (Homo sapiens, UniProt P30530); experiment: Inhibition of recombinant AXL
Summary of the method: (§3)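 Purified recombinant kinases under optimized conditions, with peptide substrates and ATP at each kinase's Km. Phosphorylation was read out by microfluidic mobility shift, and IC50 values were obtained.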

[7] = molecular target: MAP kinase-activated protein kinase 2 (Homo sapiens, UniProt P49137); experiment: Inhibition of recombinant MK2
Chain of MAP kinase-activated protein kinase 2 (P49137 whole entry): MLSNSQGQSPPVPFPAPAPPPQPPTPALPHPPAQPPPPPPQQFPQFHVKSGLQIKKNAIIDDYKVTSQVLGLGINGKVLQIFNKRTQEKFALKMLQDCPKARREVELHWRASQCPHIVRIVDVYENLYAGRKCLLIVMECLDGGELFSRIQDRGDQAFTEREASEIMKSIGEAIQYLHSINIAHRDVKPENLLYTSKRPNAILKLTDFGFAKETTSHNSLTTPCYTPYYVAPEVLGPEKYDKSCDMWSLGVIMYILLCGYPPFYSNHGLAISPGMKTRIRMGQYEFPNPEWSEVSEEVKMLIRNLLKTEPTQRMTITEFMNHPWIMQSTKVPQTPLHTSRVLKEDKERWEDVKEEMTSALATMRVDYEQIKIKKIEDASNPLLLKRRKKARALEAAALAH
Summary of the method: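 Purified recombinant kinases with peptide substrates and ATP at each kinase's Km. Read-out was microfluidic mobility shift.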

[8] = molecular target: MAP kinase-activated protein kinase 5 (Homo sapiens, UniProt Q8IW41); experiment: Inhibition of recombinant MK5
Chain of MAP kinase-activated protein kinase 5 (Q8IW41 whole entry): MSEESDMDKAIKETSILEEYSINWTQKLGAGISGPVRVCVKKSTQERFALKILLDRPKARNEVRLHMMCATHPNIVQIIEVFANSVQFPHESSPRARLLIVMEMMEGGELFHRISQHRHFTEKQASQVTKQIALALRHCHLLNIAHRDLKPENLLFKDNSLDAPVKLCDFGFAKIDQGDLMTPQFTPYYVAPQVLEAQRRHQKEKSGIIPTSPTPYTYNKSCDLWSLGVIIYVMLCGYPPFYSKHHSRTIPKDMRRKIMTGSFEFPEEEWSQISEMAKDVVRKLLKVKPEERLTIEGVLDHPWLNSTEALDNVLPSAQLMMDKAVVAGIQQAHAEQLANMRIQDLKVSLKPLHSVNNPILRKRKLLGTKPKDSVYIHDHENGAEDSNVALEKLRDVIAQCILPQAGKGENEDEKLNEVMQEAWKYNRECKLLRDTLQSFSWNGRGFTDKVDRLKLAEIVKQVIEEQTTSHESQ
Summary of the method: (§4)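 Purified recombinant kinases under optimized conditions with peptide substrates. ATP was set at each kinase's Km. Phosphorylation was read by microfluidic mobility-shift separation of substrate and product; IC50 determined.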

[9] = molecular target: Serine/threonine-protein kinase mTOR (Homo sapiens, UniProt P42345); experiment: Inhibition of recombinant mTOR by luminescent kinase assay
[10] = molecular target: Serine/threonine-protein kinase PAK 2 (Homo sapiens, UniProt Q13177); experiment: Inhibition of recombinant PAK2; summary of the method: as §4
Chain of Serine/threonine-protein kinase PAK 2 (Q13177 whole entry): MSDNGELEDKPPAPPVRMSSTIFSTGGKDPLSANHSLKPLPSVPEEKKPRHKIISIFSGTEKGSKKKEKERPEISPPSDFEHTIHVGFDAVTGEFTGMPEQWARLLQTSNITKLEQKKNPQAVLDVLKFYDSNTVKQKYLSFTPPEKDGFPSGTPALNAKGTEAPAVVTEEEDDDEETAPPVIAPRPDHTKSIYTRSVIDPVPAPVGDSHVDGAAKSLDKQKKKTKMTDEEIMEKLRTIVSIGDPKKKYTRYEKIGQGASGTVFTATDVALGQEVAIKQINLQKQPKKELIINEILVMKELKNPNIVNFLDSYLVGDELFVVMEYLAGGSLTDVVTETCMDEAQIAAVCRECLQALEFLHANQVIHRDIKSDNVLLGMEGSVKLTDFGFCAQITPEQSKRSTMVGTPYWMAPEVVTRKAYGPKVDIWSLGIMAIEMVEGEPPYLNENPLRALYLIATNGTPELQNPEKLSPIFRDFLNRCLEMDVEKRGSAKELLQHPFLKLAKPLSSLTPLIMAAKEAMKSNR

[11] = molecular target: Cyclin-dependent kinase 2 (Homo sapiens, UniProt P24941); experiment: Inhibition of recombinant CDK2; summary of the method: as §3
[12] = molecular target: Mitogen-activated protein kinase kinase kinase 8 (Homo sapiens, UniProt P41279); experiment: Inhibition of recombinant COT; summary of the method: as §3
[13] = molecular target: Receptor tyrosine-protein kinase erbB-2 (Homo sapiens, UniProt P04626); experiment: Inhibition of recombinant ERBB2; summary of the method: as §4
Insulin receptor = Insulin receptor (Homo sapiens, UniProt P06213); experiment: Inhibition of recombinant INSR; summary of the method: as §3
[14] = molecular target: Tyrosine-protein kinase JAK1 (Homo sapiens, UniProt P23458); experiment: Inhibition of recombinant JAK1; summary of the method: as §4
Chain of Tyrosine-protein kinase JAK1 (P23458 whole entry): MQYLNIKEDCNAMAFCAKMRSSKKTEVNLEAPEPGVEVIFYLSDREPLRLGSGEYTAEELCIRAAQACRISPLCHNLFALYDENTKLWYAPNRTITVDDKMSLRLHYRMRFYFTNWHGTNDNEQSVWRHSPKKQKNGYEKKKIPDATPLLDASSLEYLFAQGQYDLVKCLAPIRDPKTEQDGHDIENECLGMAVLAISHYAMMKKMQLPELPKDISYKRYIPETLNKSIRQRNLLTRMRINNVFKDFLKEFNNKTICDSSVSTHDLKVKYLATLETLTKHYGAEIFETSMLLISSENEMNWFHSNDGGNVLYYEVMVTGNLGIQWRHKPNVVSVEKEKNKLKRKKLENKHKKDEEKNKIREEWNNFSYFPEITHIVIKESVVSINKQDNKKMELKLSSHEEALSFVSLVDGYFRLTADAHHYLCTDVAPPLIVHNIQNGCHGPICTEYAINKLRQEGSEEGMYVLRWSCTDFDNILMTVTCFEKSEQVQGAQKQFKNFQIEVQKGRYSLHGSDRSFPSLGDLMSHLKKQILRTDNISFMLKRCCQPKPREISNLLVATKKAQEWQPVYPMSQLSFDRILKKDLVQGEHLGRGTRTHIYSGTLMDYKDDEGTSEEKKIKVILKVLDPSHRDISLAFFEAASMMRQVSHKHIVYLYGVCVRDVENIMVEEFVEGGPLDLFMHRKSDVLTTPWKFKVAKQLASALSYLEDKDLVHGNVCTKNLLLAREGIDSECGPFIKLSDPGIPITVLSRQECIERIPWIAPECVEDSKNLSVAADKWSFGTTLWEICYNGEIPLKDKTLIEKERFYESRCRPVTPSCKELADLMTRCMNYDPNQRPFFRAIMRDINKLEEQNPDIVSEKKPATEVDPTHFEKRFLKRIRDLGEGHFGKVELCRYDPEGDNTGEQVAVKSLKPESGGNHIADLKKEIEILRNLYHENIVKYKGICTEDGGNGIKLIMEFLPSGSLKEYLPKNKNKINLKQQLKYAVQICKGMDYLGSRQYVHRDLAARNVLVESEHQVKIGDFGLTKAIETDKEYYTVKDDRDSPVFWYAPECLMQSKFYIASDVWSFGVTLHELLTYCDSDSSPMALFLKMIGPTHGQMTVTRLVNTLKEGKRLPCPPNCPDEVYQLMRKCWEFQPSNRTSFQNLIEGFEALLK

[15] = molecular target: Tyrosine-protein kinase JAK2 (Homo sapiens, UniProt O60674); experiment: Inhibition of recombinant JAK2
Summary of the method: (§5)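 Purified recombinant kinases were tested under optimized conditions with peptide substrates. ATP was set at each kinase's Km. Phosphorylation was read out by microfluidic mobility shift, and IC50 values were determined.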

[16] = molecular target: Proto-oncogene tyrosine-protein kinase receptor Ret (Homo sapiens, UniProt P07949); experiment: Inhibition of recombinant RET; summary of the method: as §5
[17] = molecular target: Tyrosine-protein kinase SYK (Homo sapiens, UniProt P43405); experiment: Inhibition of recombinant SYK; summary of the method: as §3
[18] = molecular target: Non-receptor tyrosine-protein kinase TYK2 (Homo sapiens, UniProt P29597); experiment: Inhibition of recombinant TYK2; summary of the method: as §5
[19] = molecular target: Phosphatidylinositol 3-kinase catalytic subunit type 3 (Homo sapiens, UniProt Q8NEB9); experiment: Inhibition of recombinant VPS34 by luminescent kinase assay
Chain of Phosphatidylinositol 3-kinase catalytic subunit type 3 (Q8NEB9 whole entry): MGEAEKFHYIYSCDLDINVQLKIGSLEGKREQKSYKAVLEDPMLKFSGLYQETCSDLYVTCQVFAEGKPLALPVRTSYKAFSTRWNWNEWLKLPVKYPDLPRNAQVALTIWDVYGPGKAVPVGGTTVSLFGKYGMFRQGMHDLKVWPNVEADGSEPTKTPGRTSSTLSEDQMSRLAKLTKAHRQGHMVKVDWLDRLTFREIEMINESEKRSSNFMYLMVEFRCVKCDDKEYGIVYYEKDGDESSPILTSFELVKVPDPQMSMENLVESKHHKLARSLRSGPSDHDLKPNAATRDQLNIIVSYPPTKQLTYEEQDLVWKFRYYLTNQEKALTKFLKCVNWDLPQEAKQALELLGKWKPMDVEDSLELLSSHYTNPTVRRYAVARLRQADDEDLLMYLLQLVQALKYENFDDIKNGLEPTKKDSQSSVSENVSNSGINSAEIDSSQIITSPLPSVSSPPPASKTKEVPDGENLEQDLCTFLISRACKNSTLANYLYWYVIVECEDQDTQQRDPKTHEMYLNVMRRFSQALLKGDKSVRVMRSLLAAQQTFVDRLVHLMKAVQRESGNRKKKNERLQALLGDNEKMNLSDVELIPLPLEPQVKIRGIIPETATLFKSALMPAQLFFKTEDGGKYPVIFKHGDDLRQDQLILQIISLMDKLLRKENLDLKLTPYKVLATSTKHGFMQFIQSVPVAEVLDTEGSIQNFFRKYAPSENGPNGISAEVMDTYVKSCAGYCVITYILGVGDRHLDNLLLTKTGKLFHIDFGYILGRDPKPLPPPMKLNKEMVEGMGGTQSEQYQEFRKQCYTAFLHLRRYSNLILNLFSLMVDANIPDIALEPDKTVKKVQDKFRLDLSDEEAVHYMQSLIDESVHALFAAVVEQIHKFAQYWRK

Rattus norvegicus [20] = experiment: Toxicity in nude Rowett rat xenografted with human RT112 cells assessed as body weight loss at 5 mg/kg, po qd administered for 20 days; format: organism-based, RT-112; set-up: dose 5 mg/kg, route oral; settings: in vivo, 480 h
Summary of the method: (§6)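 Female nude Rowett rats carried subcutaneous RT112 tumors (1 × 10^6 cells in Matrigel), starting at about 100 mm3. The monophosphate salt was gavaged daily for 20 days at 5, 10 or 15 mg/kg (free base) in acetate buffer pH 4.6/PEG300 (1:1), n = 8. Body weight and morbidity were monitored; ANOVA with Dunnett's test.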

Rattus norvegicus [21] = experiment: Inhibition of FGFR autophosphorylation in RT112 tumor bearing nude rowett rat assessed as decrease in pFRS2 concentration at 4.25 to 8.51 mg/kg, po administered as a single dose after 24 hrs by Western blot analysis; format: functional, organism-based
Summary of the method: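 RT112 tumor-bearing nude Rowett rats (n = 4) received a single oral dose of monophosphate salt at 4.25 or 8.51 mg/kg free base. Tumors were collected at time points up to 24 h and lysed in Tris/Triton buffer with vanadate and protease inhibitors. Western blots were run for pFRS2(Tyr196) and pMAPK, with total FRS2, total MAPK or β-tubulin as loading controls.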

Rattus norvegicus [22] = experiment: Toxicity in nude Rowett rat xenografted with human RT112 cells assessed as morbidity at 5 mg/kg, po qd administered for 20 days; format: organism-based, RT-112; set-up: dose 5 mg/kg, route oral; settings: in vivo, 480 h; summary of the method: as §6
Rattus norvegicus [23] = experiment: Toxicity in nude Rowett rat xenografted with human RT112 cells assessed as weight loss at 10 mg/kg, po qd administered for 20 days; format: organism-based, RT-112; set-up: dose 10 mg/kg, route oral; settings: in vivo, 480 h; summary of the method: as §6
Tumour [24] = experiment: Drug uptake in tumour of nude Rowett rat bearing human RT112 cells at 4.25 mg/kg, po administered as a single dose after 24 hrs by LC-MS/MS analysis; format: ADME, organism-based, Neoplasm, RT-112; set-up: dose 4.25 mg/kg, route oral; settings: in vivo
Summary of the method: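 Nude Rowett rats bearing subcutaneous RT112 tumors (n = 4) received a single gavage of monophosphate salt at 4.25 or 8.51 mg/kg free base in acetate buffer pH 4.6/PEG300. Tumors were collected at intervals after dosing, frozen and homogenized in an equal volume of ice-cold PBS. Compound levels were measured by LC-MS/MS (LOQ 3 ng/mL).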

[25] = molecular target: ALK tyrosine kinase receptor (Homo sapiens, UniProt Q9UM73); experiment: Inhibition of recombinant ALK; summary of the method: as §3
Chain of ALK tyrosine kinase receptor (Q9UM73 whole entry): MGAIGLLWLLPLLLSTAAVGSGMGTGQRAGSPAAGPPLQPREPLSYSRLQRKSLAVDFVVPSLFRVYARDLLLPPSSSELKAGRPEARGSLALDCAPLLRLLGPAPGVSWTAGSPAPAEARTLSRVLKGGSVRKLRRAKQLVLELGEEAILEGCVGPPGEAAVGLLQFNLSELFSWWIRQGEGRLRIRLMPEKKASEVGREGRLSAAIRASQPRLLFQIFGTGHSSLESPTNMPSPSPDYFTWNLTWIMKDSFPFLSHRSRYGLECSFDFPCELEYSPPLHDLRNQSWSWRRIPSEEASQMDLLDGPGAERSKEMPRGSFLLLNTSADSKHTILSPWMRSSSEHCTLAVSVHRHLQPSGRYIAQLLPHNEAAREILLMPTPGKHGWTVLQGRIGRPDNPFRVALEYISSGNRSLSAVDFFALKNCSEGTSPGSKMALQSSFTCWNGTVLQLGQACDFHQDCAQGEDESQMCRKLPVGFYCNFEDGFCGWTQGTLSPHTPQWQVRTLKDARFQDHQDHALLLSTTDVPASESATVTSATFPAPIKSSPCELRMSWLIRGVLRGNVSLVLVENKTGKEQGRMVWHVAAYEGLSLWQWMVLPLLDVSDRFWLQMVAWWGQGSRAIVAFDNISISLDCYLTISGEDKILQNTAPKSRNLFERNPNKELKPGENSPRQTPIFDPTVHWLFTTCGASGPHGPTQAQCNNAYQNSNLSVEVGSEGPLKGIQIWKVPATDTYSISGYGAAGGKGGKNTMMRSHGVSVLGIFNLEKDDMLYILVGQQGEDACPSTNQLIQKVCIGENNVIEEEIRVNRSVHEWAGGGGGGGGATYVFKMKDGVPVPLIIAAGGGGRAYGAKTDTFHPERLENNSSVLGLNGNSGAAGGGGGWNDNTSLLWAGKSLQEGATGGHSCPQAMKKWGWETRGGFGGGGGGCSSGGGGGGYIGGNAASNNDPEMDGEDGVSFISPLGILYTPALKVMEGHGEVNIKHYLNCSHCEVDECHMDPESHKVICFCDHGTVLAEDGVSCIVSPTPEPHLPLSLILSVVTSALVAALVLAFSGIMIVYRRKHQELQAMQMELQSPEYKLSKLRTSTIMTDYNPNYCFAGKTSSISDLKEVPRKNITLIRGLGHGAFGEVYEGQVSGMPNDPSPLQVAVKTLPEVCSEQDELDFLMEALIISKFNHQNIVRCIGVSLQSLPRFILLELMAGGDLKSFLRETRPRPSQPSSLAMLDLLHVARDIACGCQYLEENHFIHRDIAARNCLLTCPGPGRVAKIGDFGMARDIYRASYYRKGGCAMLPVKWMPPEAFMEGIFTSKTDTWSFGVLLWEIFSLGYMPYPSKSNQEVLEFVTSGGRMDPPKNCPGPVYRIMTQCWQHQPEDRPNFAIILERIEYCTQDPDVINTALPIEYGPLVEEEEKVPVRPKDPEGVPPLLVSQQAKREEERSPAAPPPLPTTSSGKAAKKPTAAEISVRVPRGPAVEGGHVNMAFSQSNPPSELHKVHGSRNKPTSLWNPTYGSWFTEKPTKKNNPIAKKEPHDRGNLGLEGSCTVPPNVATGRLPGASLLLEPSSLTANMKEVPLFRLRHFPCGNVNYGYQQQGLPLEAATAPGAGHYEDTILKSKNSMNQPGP

Mus musculus = experiment: Toxicity in athymic nude mouse xenografted with human RT112 cells/luc1 assessed as increase in body weight at 30 mg/kg, po administered for 12 days; settings: in vivo, 288 h

With `CCN1CCN(c2ccc(Nc3cc(N(C)C(=O)Nc4c(Cl)c(OC)cc(OC)c4Cl)ncn3)cc2)CC1.O=P(O)(O)O` [INFIGRATINIB PHOSPHATE] the half-life [1] was 9.3 h, the AUC/dose (Tumour [2]) was 1.85 nmol·h/g and the clearance [3] was 60 mL/min/kg. The Cmax [4] was 260 nM, the AUC/dose (Rattus norvegicus [5]) was 0.25 µM·h and the IC50 (UMUC3) was over 3 µM. The IC50 [6] was over 10 µM, the IC50 [7] was over 10 µM and the IC50 [8] was over 10 µM. For the same compound, the IC50 [9] was over 10 µM, the IC50 [10] was over 10 µM and the IC50 [11] was over 10 µM. For the same compound, the IC50 [12] was over 10 µM, the IC50 [13] was over 10 µM and the IC50 (Insulin receptor) was over 10 µM. It also gave an IC50 [14] of over 10 µM, an IC50 [15] of over 10 µM and an IC50 [16] of over 10 µM. For the same compound, the IC50 [17] was over 10 µM, the IC50 [18] was over 10 µM and the IC50 [19] was over 10 µM. The Activity (Rattus norvegicus [20]) was “Non-toxic”, the inhibition (Rattus norvegicus [21]) was “inactive” and the Activity (Rattus norvegicus [22]) was “Non-toxic”. The Activity (Rattus norvegicus [23]) was 4%, the Drug uptake (Tumour [24]) was 0.12 nmol/g and the IC50 [25] was over 10 µM. It also gave an Activity (Mus musculus) of 10%.
